From ChEMBL document CHEMBL2331357, “Bioassay-guided isolation of proanthocyanidins with antiangiogenic activities” (J Nat Prod, 2013) come the findings set out here.

Active and inactive are the calls of the source. No cut-off for these calls is given here. Where only a bound is given, the exact number is not on record here.

In general, Kd refers to the constant that tells how readily two partners part at equilibrium.

The target in assay [1] is T1, Vascular endothelial growth factor A, long form (Homo sapiens, UniProt P15692).
T1 sequence (P15692 whole entry): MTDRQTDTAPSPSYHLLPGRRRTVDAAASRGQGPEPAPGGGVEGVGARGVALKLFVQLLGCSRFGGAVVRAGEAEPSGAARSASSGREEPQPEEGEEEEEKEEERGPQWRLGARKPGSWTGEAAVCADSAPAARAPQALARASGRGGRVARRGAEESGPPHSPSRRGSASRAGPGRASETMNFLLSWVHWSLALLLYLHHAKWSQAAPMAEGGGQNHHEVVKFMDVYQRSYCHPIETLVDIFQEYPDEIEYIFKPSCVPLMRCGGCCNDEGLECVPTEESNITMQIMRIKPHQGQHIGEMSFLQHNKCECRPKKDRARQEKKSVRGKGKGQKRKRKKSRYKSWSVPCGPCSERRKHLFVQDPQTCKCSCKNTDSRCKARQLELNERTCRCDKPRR
Briefly: Binding affinity to recombinant VEGFA (unknown origin) measured for 60 seconds by surface plasmon resonance assay. The procedure, abridged: (§1)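 Biacore CM5 chip; proteins (100 μg/mL in 10 mM NaOAc, pH 5.0) amine-coupled to 8−12 kRU alongside BSA and unmodified reference surfaces. Compounds from 4 mM DMSO stocks diluted 1:200 in PBS (10 mM NaH2PO4, 150 mM NaCl, pH 7.4; final DMSO 0.5%), 2-fold six-point series typically 0.025−1 μM, triplicate aliquots with buffer blanks. Association and dissociation recorded; thermodynamic KD derived.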
In general terms: In SPR one partner is held on a chip, and binding of the other changes the refractive index at the surface.

Assay [2] deals with T2, Vascular endothelial growth factor receptor 1 (Homo sapiens, UniProt P17948). As to the kind of experiment: Inhibition of recombinant VEGF-A/VEGFR-1 (unknown origin) interaction after 1 hr by ELISA. The procedure, abridged:
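Competitive ELISA: Fc/VEGFR-1 coated at 0.5 μg/mL for 16 h at RT, blocked 3 h with 1% BSA. PlGF-1 (5 ng/mL) or VEGF-A (10 ng/mL) in PBS with 0.1% BSA, 5 mM EDTA, 0.004% Tween 20 added with DMSO-dissolved compound, 1 h 37 °C then 1 h RT. Biotinylated anti-ligand antibody, avidin–biotin-HRP, o-phenylenediamine/H2O2 detection at 490 nm; triplicate points, repeated twice.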
In general terms: ELISA stands for enzyme-linked immunosorbent assay.

The target in assay [3] is T3, Placenta growth factor (Homo sapiens, UniProt P49763).
T3 sequence (P49763 whole entry): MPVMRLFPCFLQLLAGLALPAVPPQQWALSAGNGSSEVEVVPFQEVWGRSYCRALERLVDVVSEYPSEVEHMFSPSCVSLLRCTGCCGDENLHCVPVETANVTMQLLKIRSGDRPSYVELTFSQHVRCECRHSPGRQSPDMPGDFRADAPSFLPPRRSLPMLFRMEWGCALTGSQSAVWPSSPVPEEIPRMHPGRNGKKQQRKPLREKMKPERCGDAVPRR
Briefly: Binding affinity to recombinant PIGF1 (unknown origin) measured for 60 seconds by surface plasmon resonance assay. The procedure, abridged: as §1

The test system of assay [4] is Jurkat. As to the kind of experiment: Cytotoxicity against human Jurkat cells after 24 to 72 hrs by MTT assay. The format is cell-based. The procedure, abridged: (§2)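 Cells kept in DMEM with 10% FBS, 2 mM L-glutamine, penicillin/streptomycin, 37 °C, 5% CO2, subcultured every two days. Seeded at 1 × 10^4 cells/well and grown without or with various compound concentrations; cell number quantified by MTT conversion at 24, 48 and 72 h. IC50 from at least two independent experiments in triplicate.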

The subject of assay [5] is MCF7. Briefly: Cytotoxicity against human MCF7 cells after 24 to 72 hrs by MTT assay. It counts as cell-based. The procedure, abridged:
as §2

Assay [6] is filed under the species Gallus gallus. Briefly: Antiangiogenic activity in chicken embryo chorioallantoic membrane model assessed as reduction of junction of blood vessels at 10 ug/egg after 4 days. It counts as functional, tissue-based. A digest of the protocol:
(§3)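 Fertilized chicken eggs incubated at 37 °C, humidified, turned several times; after 4 days a 1 cm2 window opened on the broad side. Test material applied per egg; controls received albumen (100 μL/egg); retinoic acid 2 μg/egg as positive control; at least five eggs per dose. Eggs reincubated two days, then vessels photographed under microscope; branch points compared with albumen controls; mean ± SD of three experiments, Student's t-test.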

The species named for assay [7] is Gallus gallus. As to the kind of experiment: Antiangiogenic activity in chicken embryo chorioallantoic membrane model assessed as reduction of size of blood vessels at 10 ug/egg after 4 days. It counts as functional, tissue-based. A digest of the protocol:
as §3

The species entered for assay [8] is Gallus gallus. As to the kind of experiment: Antiangiogenic activity in chicken embryo chorioallantoic membrane model assessed as reduction of length of blood vessels at 10 ug/egg after 4 days. It counts as functional, tissue-based. The procedure, abridged: as §3
The species named for assay [9] is Gallus gallus. Briefly: Antiangiogenic activity in chicken embryo chorioallantoic membrane model assessed as reduction of number of blood vessels at 10 ug/egg after 4 days. It counts as functional, tissue-based. The procedure, abridged:
as §3

A short description of assay [10]: Antiangiogenic activity in chicken embryo chorioallantoic membrane model assessed as inhibition of blood vessels growth after 4 days. The format is functional, tissue-based, Gallus gallus. The procedure, abridged:
as §3

For assay [11], the species on record is Gallus gallus. Briefly: Antiangiogenic activity in chicken embryo chorioallantoic membrane model assessed as inhibition of blood vessels growth at 10 ug/egg after 4 days. It counts as functional, tissue-based. The procedure, abridged:
as §3

In assay [12] the target is T2, Vascular endothelial growth factor receptor 1. Briefly: Inhibition of recombinant PlGF-1/VEGFR-1 (unknown origin) interaction after 1 hr by ELISA.
The species named for assay [13] is Gallus gallus. Briefly: Antiangiogenic activity in chicken embryo chorioallantoic membrane model assessed as reduction of capillary formation at 2 ug/egg after 4 days. The format is functional, tissue-based. A digest of the protocol:
as §3

The species entered for assay [14] is Gallus gallus. As to the kind of experiment: Antiangiogenic activity in chicken embryo chorioallantoic membrane model assessed as inhibition of blood vessels growth at 2 ug/egg after 4 days. The format is functional, tissue-based. The procedure, abridged: as §3

T2 sequence (P17948 whole entry): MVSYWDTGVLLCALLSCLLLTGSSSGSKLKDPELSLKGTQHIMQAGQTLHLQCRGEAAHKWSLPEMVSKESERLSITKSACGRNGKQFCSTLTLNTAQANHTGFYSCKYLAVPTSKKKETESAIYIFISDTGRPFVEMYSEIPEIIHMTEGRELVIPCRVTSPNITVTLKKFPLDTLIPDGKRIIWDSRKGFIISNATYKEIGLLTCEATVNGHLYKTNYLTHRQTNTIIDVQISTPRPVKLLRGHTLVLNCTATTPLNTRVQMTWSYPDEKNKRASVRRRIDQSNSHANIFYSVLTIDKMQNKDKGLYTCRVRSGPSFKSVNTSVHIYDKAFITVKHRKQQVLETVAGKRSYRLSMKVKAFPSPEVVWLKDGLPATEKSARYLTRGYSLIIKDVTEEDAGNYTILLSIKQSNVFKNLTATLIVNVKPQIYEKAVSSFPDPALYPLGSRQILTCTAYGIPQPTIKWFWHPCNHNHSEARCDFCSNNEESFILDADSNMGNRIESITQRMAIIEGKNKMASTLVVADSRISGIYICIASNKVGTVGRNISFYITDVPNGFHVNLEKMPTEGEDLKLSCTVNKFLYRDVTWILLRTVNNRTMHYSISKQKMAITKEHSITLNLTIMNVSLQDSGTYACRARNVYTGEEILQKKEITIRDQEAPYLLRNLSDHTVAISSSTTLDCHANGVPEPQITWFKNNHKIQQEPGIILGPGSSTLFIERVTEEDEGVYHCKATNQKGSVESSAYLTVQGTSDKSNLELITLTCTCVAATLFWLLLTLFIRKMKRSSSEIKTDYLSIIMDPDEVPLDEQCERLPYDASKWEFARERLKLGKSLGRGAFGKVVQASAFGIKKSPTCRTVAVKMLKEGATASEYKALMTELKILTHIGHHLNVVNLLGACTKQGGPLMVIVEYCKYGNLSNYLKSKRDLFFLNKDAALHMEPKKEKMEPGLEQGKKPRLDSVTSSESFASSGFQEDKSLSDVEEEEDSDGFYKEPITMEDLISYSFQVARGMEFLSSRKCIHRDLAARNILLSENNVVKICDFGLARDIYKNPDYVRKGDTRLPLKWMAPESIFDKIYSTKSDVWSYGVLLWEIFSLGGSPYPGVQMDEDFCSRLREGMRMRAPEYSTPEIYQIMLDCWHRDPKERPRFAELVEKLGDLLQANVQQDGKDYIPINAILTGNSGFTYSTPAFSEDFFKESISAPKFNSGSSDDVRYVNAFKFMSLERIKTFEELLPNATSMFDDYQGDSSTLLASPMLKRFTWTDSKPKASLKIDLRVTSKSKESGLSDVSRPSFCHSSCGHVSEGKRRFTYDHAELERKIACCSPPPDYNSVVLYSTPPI

In the case of `Oc1ccc([C@H]2Oc3c(c(O)cc4c3[C@H]3c5c(O)cc(O)cc5O[C@@](c5ccc(O)c(O)c5)(O4)[C@@H]3O)C[C@@H]2O)cc1` [GERANIN B], the equilibrium dissociation constant (Kd) was 0.048 µM in assay [1] (read-out: Kd) and 0.023 µM in assay [3] (read-out: Kd). The IC50 in [2] is 65 µM; in assay [4], over 70 µM; in assay [5], over 70 µM.

As to `Oc1ccc([C@@H]2C[C@@H](c3c(O)cc(O)c4c3O[C@H](c3ccc(O)cc3)[C@@H](O)C4)c3c(O)cc(O)cc3O2)cc1`, the outcome in assay [6], in assay [7], in [8] and in assay [9] was Active. The IC50 in [10] is 9.79 µg; in assay [2] it was 50 µM; in assay [12], 15 µM; in [4], over 70 µM; in assay [5], over 70 µM. For the same molecule, the growth inhibition (GI) in assay [11] turned out to be 56.2%. Moreover, the dissociation constant (Kd) in [1] (read-out: Kd) turned out to be 0.016 µM; in [3] (read-out: Kd), 0.011 µM.

Regarding `O=c1cc(-c2ccc(O)c(-c3c(O)cc(O)c4c(=O)cc(-c5ccc(O)cc5)oc34)c2)oc2cc(O)cc(O)c12` [AMENTOFLAVONE], the values for the equilibrium dissociation constant (Kd) in assay [1] (read-out: Kd) and in [3] (read-out: Kd) were 0.0165 µM and 0.0082 µM, respectively.

As to `Oc1cc(O)c2c(c1)O[C@@]1(c3ccc(O)c(O)c3)Oc3cc(O)c4c(c3[C@@H]2[C@H]1O)O[C@H](c1ccc(O)c(O)c1)[C@@H](O)C4` [PROANTHOCYANIDIN A1], the dissociation constant (Kd) is 0.476 µM in [1] (read-out: Kd) and 0.394 µM in assay [3] (read-out: Kd). The IC50 in assay [4] and in [5] was over 70 µM in each case.

For the molecule `Oc1ccc([C@@H]2C[C@@H](c3c(O)cc(O)c4c3O[C@H](c3ccc(O)cc3)[C@H](O)C4)c3c(O)cc(O)cc3O2)cc1`, the Kd entry in assay [1] and in assay [3] was “Not Active” in each case. The IC50 in assay [4] and in assay [5] was over 70 µM each time.

With `CC1=C(/C=C/C(C)=C/C=C/C(C)=C/C(=O)O)C(C)(C)CCC1`, the outcome in assay [13] was Active. The growth inhibition (GI) in assay [14] worked out at 75.5%.

Turning to `Oc1cc(O)c2c(c1)O[C@@]1(c3ccc(O)c(O)c3)Oc3cc(O)c4c(c3[C@@H]2[C@H]1O)O[C@H](c1ccc(O)c(O)c1)[C@H](O)C4` [PROANTHOCYANIDIN A2], the Kd entry in [1] and in assay [3] was “Not Active” in each case. Further, the IC50 in [4] and in [5] was over 70 µM each time.
